This is an account of results in ChEMBL document CHEMBL5653631, “A Potent and Selective ULK1 Inhibitor Suppresses Autophagy and Sensitizes Cancer Cells to Nutrient Stress” (iScience, 2018).

Assay [1] concerns the target Platelet-derived growth factor receptor alpha (Homo sapiens) (UniProt P16234). In words: Inhibition of human recombinant PDGFRa at 40 nM in presence of ATP by radiometric assay relative to control.
Assay [2] concerns the target Tyrosine-protein kinase CSK (Homo sapiens) (UniProt P41240). In words: Inhibition of human recombinant CSK at 500 nM in presence of ATP by radiometric assay relative to control.
In assay [3] the target is Ephrin type-A receptor 7 (Homo sapiens) (UniProt Q15375). Nature of the assay: Inhibition of human recombinant EphA7 at 500 nM in presence of ATP by radiometric assay relative to control.
Chain of Ephrin type-A receptor 7 (Homo sapiens) (Q15375 28-998 limits assumed): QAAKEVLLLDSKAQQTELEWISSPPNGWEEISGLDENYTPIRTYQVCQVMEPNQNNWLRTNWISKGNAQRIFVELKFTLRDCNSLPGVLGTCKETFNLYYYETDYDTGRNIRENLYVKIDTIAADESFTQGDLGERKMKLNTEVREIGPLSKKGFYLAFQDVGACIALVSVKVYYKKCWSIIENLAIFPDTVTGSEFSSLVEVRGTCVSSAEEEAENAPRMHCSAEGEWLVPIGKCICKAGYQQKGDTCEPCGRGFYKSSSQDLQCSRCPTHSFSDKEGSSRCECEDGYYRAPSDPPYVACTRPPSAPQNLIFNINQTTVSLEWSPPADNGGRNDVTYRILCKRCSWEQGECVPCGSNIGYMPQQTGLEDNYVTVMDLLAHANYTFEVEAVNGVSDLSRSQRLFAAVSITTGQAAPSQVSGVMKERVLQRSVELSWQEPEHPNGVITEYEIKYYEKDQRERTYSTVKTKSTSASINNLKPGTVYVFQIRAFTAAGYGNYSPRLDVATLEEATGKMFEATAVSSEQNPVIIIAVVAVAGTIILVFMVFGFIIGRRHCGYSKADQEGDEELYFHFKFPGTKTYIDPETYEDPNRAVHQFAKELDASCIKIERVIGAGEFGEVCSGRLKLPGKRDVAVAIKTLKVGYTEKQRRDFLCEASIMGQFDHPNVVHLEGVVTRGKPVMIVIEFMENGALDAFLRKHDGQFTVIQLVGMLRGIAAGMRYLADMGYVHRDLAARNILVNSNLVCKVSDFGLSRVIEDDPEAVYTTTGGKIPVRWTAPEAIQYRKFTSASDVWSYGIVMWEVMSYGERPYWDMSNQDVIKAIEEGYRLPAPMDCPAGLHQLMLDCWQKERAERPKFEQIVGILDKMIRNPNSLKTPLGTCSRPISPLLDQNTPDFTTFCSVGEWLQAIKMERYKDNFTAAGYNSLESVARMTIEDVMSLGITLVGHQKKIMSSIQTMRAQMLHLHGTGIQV
The target in assay [4] is T1, Tyrosine-protein kinase ITK/TSK (Homo sapiens) (UniProt Q08881).
T1 sequence (whole entry): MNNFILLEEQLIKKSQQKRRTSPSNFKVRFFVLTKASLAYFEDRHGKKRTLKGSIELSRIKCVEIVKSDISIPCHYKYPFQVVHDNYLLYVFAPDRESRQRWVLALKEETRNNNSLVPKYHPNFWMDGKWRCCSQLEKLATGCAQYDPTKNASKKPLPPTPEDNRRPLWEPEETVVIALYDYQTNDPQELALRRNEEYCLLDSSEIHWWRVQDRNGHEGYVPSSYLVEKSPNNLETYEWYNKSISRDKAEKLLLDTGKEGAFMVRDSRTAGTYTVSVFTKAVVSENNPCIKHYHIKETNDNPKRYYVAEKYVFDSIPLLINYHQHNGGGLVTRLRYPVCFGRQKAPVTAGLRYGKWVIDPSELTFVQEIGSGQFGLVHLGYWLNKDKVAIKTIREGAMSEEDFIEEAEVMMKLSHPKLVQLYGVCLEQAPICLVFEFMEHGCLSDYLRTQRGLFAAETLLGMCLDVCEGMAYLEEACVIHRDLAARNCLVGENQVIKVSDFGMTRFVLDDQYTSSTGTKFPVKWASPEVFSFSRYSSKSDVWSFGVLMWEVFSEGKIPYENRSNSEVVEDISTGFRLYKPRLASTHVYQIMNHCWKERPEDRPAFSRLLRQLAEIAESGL
Nature of the assay: Inhibition of human recombinant ITK at 500 nM in presence of ATP by radiometric assay relative to control.

The target of assay [5] is Platelet-derived growth factor receptor beta (Homo sapiens) (UniProt P09619). In words: Inhibition of human recombinant PDGFRb at 500 nM in presence of ATP by radiometric assay relative to control.
Assay [6] concerns the target T2, Discoidin domain-containing receptor 2 (Homo sapiens) (UniProt Q16832).
T2 sequence (whole entry): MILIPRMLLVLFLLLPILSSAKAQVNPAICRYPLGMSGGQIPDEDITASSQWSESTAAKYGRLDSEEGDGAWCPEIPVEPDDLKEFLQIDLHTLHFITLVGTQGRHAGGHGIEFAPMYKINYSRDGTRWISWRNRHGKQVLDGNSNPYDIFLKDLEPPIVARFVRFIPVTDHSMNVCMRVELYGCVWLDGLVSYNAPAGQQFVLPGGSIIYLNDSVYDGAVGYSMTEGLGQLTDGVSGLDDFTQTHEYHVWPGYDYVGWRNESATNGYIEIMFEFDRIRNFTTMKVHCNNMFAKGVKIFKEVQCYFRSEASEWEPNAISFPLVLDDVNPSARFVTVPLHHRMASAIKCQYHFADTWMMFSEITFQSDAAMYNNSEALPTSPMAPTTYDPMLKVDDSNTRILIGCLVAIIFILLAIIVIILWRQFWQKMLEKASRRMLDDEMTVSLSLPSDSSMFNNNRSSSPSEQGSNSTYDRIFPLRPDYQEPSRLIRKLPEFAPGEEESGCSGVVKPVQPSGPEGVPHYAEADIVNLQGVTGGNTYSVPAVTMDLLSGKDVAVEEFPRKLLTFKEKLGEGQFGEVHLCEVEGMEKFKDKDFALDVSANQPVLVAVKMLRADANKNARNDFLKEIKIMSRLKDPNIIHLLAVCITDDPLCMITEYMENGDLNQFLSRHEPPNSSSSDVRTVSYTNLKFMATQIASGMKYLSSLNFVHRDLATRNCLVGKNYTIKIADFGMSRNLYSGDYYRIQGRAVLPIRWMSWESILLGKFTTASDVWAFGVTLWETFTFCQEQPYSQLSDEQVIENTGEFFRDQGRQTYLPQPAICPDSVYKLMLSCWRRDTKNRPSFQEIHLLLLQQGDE
In words: Inhibition of human recombinant DDR2 at 500 nM related to control ULK1.

The target in assay [7] is Serine/threonine-protein kinase/endoribonuclease IRE1 (Homo sapiens) (UniProt O75460). Nature of the assay: Inhibition of human recombinant IRE1 at 500 nM in presence of ATP by radiometric assay relative to control.
Chain of Serine/threonine-protein kinase/endoribonuclease IRE1 (Homo sapiens) (O75460 19-977 limits assumed): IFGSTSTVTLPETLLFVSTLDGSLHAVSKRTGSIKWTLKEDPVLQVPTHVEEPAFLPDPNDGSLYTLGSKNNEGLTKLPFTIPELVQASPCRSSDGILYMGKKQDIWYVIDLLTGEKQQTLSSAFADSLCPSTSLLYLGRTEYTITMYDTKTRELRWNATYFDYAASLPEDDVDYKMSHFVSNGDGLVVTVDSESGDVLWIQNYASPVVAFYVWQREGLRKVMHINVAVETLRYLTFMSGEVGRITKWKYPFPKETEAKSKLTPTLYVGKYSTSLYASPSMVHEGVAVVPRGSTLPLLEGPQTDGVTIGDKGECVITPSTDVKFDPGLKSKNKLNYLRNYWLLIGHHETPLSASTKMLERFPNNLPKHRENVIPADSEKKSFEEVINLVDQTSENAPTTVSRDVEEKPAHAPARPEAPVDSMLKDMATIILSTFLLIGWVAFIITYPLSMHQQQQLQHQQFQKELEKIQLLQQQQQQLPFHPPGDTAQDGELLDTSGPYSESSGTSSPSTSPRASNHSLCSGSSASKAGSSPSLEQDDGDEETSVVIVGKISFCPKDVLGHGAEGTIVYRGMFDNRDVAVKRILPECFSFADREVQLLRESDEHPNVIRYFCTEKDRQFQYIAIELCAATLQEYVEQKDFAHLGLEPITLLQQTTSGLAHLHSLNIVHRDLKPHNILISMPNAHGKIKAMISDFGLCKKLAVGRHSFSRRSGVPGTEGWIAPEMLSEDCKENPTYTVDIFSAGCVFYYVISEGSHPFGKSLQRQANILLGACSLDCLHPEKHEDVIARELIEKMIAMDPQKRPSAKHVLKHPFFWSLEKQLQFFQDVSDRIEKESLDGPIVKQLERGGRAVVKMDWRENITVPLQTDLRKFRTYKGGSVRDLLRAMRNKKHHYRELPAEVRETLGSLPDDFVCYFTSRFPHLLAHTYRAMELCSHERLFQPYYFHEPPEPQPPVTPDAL
Assay [8] addresses T3, Serine/threonine-protein kinase 17A (Homo sapiens) (UniProt Q9UEE5).
T3 sequence (whole entry): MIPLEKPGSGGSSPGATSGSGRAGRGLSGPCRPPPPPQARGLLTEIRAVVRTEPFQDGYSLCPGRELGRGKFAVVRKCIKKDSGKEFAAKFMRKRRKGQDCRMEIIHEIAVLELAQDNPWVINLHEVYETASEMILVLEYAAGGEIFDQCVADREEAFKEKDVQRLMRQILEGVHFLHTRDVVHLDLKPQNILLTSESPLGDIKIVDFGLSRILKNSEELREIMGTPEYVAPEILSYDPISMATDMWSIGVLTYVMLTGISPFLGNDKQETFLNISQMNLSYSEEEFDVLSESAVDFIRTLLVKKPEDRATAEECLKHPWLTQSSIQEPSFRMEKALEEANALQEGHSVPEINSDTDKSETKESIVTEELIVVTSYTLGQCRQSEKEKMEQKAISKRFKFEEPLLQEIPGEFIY
Nature of the assay: Inhibition of human recombinant DRAK1 at 500 nM related to control ULK1.

Assay [9] concerns the target T4, Aurora kinase C (Homo sapiens) (UniProt Q9UQB9).
T4 sequence (whole entry): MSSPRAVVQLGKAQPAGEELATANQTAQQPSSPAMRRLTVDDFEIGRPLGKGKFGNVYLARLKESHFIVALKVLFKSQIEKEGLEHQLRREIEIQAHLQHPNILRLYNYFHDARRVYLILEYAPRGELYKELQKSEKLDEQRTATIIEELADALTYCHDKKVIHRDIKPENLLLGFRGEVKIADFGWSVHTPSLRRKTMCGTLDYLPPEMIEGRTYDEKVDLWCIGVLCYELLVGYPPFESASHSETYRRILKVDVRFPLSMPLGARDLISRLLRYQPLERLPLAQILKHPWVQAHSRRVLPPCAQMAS
In words: Inhibition of human recombinant AurC at 500 nM in presence of ATP by radiometric assay relative to control. A digest of the protocol:
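Part of a radiometric in vitro activity panel of 327 recombinant human kinases. Each kinase was tested in duplicate at one inhibitor concentration. Activity remaining was expressed as a percentage of the vehicle control, and percent inhibition was taken as 100 minus that value.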

Assay [10] has as its target TRAF2 and NCK-interacting protein kinase (Homo sapiens) (UniProt Q9UKE5). Nature of the assay: Inhibition of human recombinant TNIK at 15 nM in presence of ATP by radiometric assay relative to control.

Chain of Platelet-derived growth factor receptor alpha (Homo sapiens) (P16234 whole entry): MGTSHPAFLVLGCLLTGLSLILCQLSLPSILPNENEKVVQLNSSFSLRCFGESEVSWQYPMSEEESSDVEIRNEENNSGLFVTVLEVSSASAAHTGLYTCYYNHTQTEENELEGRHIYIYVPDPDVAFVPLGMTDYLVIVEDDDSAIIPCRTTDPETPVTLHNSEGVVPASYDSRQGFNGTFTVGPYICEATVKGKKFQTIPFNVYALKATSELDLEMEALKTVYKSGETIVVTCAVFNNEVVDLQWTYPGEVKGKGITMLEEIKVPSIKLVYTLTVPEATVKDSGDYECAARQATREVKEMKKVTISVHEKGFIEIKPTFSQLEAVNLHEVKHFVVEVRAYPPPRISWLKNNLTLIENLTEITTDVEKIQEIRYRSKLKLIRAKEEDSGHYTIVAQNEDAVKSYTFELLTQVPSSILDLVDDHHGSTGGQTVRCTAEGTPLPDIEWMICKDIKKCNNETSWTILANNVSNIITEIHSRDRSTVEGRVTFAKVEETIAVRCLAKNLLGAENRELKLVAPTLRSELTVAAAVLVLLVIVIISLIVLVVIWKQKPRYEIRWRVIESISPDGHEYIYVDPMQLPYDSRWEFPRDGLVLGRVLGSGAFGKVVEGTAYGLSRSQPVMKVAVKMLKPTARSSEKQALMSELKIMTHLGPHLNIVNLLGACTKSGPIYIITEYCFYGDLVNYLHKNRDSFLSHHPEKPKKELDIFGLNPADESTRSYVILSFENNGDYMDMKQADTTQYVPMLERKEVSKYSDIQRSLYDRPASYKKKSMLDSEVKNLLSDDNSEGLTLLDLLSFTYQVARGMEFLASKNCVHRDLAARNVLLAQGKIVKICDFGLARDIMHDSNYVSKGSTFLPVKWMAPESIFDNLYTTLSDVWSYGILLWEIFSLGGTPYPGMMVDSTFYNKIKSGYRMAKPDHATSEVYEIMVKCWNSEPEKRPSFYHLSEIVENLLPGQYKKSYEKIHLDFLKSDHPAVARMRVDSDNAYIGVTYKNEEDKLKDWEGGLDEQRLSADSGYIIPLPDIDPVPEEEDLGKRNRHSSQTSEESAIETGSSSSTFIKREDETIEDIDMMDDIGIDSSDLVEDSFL
Chain of Tyrosine-protein kinase CSK (Homo sapiens) (P41240 2-450 limits assumed): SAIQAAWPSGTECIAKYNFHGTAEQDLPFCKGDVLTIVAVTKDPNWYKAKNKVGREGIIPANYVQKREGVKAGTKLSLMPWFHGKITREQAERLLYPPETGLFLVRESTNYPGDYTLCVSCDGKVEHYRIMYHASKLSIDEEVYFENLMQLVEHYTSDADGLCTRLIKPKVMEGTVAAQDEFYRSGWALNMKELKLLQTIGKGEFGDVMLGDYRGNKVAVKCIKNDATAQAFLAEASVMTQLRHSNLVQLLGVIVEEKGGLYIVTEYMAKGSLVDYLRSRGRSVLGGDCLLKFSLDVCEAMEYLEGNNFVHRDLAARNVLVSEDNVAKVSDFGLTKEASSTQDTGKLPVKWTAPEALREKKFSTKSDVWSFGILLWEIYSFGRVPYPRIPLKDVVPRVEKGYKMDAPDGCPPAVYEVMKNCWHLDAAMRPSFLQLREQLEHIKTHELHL
Chain of TRAF2 and NCK-interacting protein kinase (Homo sapiens) (Q9UKE5 whole entry, looked up): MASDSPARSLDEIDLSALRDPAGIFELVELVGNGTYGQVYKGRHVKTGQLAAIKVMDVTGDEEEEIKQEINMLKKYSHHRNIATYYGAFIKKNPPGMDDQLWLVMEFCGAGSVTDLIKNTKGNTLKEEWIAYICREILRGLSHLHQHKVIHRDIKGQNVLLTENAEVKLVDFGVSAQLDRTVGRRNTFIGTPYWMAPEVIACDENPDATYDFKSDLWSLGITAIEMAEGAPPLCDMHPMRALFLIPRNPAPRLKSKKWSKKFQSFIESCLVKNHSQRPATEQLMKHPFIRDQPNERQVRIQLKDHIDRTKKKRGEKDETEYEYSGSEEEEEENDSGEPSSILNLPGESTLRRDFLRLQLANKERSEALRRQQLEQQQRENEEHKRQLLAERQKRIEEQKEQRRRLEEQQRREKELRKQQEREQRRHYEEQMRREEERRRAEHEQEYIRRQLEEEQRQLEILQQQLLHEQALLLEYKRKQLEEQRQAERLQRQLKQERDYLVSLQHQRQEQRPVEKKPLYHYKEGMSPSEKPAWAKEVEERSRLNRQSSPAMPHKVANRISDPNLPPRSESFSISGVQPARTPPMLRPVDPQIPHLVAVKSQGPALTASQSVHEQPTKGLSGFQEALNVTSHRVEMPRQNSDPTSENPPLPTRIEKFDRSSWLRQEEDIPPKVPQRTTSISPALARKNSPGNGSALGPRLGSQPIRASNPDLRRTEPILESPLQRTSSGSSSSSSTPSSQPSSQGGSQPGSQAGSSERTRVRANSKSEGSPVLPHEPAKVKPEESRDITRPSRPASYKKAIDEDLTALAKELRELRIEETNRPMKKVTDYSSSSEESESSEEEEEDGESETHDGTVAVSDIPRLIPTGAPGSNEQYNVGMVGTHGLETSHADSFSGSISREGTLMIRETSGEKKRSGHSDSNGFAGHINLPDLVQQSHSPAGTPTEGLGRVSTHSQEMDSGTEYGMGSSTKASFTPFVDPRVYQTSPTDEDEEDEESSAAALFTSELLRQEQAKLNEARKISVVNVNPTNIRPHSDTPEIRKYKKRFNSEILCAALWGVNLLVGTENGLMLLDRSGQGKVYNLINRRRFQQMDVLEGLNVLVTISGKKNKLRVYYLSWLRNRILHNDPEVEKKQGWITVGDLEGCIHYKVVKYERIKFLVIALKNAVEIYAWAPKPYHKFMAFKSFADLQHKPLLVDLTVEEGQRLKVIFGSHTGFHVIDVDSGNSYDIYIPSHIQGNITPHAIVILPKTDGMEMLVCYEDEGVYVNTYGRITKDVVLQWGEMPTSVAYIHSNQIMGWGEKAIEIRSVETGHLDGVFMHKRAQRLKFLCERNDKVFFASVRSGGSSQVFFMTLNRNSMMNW

As a reminder, the inhibition is the share of the control response that was lost under treatment. On to `O=C(N[C@@H](C1CC1)C(F)(F)F)c1cc(-c2cnn3cc(-c4ccc(F)cc4)cnc23)cs1`, for which the inhibition in assay [1] is 0%.
In the case of `CNC(=O)c1ccccc1Oc1nc(Nc2cc(OC)c(OC)c(OC)c2)ncc1Br`, the inhibition in assay [2] came out at 2%; in [3], 0%; in [4], 1%; in [5], 0%; in assay [7], 0%; in assay [9], 73%. The fold change (FC) in assay [6] and in assay [8] was 0 in each case.
With `CC(C)[C@H](NC(=O)c1cc(-c2cnn3cc(-c4ccc(OCCN5CCCCC5)cc4)cnc23)cs1)C(F)(F)F`, in [10], the inhibition is 5%.
